# In article PMC2671235 (Biochemistry, 2009):
# Entries after “also recorded” stand apart in the source; their conditions may differ. Read-outs that look alike come from different tables or passages of the source. Ends that are not written are not given here.
# Legend:
# S100A6-Y84S = assay: Far-UV CD difference spectra, AnI with S100A6-Y84S; type: binding, human; settings: 5 mM calcium
# In short: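 Spectra of 10 μM protein with 50 μM AnI in 5 mM calcium binding buffer were recorded at 250–200 nm. The difference spectrum was complex minus free peptide minus free protein, converted to mean residue ellipticity assuming saturated sites.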
# S100A6 [1] = target: T1, S100A6 (Homo sapiens, UniProt P06703); assay: Trp fluorescence titration of AnI with S100A6; type: binding
# [2] = Analytical equilibrium ultracentrifugation; type: physicochemical; settings: 4°C, 35,000 rpm, 20 mM Tris, 1 mM TCEP, 0.2 mM EDTA, pH 7.5, absence or presence of 5 mM calcium; single species fit
# In short: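 Peptides were N-terminally acetylated; AnII carried an added C-terminal Tyr. Concentrations came from ε280 of 5,500 (AnI) and 1,490 (AnII) M−1 cm−1. Radial distributions were fitted to a single-species equilibrium equation using partial specific volumes of 0.748 (AnI) and 0.745 (AnII) cm3/g.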
# [3] = Far-UV CD of free peptides; type: physicochemical; settings: TFE up to 60%, with or without calcium
# In short: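 Peptides were run at […] in 20 mM Tris, 3 mM DTT, 0.2 mM EDTA, pH 7.5, without or with 5 mM calcium. TFE was added up to 60% final. Buffer-corrected ellipticity was converted to mean residue ellipticity. Fraction helicity was taken from [Θ]222 against temperature-dependent fully coiled and fully helical reference values.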
# S100A10 [4] = settings: literature; ref [15]; cited from earlier work
# [5] = Trp fluorescence emission of free AnI; type: physicochemical; settings: free AnI in solution, excitation 295 nm, emission 305-400 nm, pH 7.5
# S100A11 [6] = target: T2, S100A11 (Homo sapiens, UniProt P31949); assay: Trp fluorescence titration of AnI with S100A11; type: binding
# T2 sequence (P31949 1-105): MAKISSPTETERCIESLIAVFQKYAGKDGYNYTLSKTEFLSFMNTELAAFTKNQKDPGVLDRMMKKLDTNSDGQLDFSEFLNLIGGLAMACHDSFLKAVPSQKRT
# In short: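 Intrinsic Trp emission of 2 μM peptide, excited at 295 nm and read at 305–400 nm. Protein was added stepwise in 1.2 μM increments to 10 μM, a final 5:1 protein:peptide ratio. Emission intensity and maximum were followed. Kd came from fitting the intensity change against protein concentration to a model with two identical sites per dimer.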
# S100A6 [7] = target: T1, S100A6; assay: ITC of AnI binding to Ca2+-S100A6; settings: different temperatures, relative to free energy of binding
# In short: (§1)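 VP-ITC in 20 mM Tris, 0.2 mM EDTA, 1 mM TCEP, pH 7.5 with 5 mM calcium. Protein and peptide were co-dialysed with three buffer changes at 4°C. Because of its limited solubility, the AnI peptide was placed in the cell and the S100 protein titrated from the syringe. Runs were done at five temperatures (15–35°C). Integrated injection heats were fitted to a two identical non-interacting sites per dimer model.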
# [8] = system: sixteen members of S100 protein family; assay: Screen of peptides against S100 family; type: binding, human; settings: S100 proteins other than the partners found (S100A6, S100A10, S100A11)
# S100A11 [9] = target: T2, S100A11; assay: Far-UV CD difference spectra, peptide with S100A11; type: binding; settings: for fractional helicity upon binding: far-UV CD difference spectra, 10 μM protein, 50 μM peptide, 5 mM calcium; for coil-to-helix transition upon binding: far-UV CD, Ca2+-S100A11
# In short: (§2)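 Recombinant S100 protein expressed in E. coli BL21(DE3), purified by phenyl-Sepharose and Sephadex G-75; S100A10 eluted in 8 M urea and refolded by dialysis. Far-UV CD recorded 250–200 nm on 10 μM protein plus 50 μM peptide in binding buffer with 5 mM calcium. Difference spectrum: complex minus free peptide minus free protein, converted to mean residue ellipticity assuming saturated sites. Fraction helicity derived from [Θ]222 against temperature-dependent coil and helix reference values.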
# S100A11 [10] = target: T2, S100A11; assay: ITC of AnI binding to Ca2+-S100A11
# In short: as §1
# [11] = system: S100 protein family members (S100A1-S100A13, S100B, S100P, S100Z); assay: Trp fluorescence screen of AnI against other S100 proteins; type: binding, human; settings: any S100 protein other than S100A11 and S100A6; protein:peptide ratio up to 5:1
# In short: (§3)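 This screen used a thermostated cell, 295 nm excitation, and emission scanned over 305–400 nm. Concentrated protein in assay buffer was added stepwise to 2 μM AnI, up to 10 μM protein (5:1). For Trp-containing S100A1, A3, A8, A9 and A13, AnI was instead added to 2 μM protein up to 5:1 peptide:protein, and protein-only spectra were subtracted.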
# S100A11 [12] = settings: cited from earlier work
# [13] = system: S100A6 variants (Y73F, Y84S, Y73F/Y84S); assay: Binding affinity of AnI for substituted S100A6 variants; design: species or system human; settings: data not shown
# calmodulin [14] = assay: Trp fluorescence screen of AnI against calmodulin; type: binding; settings: protein:peptide ratio up to 5:1
# In short: as §3
# S100A6 [15] = target: T1, S100A6; assay: Far-UV CD difference spectra, AnI with S100A6; type: binding
# S100A10 [16] = target: T3, S100A10 (Homo sapiens, UniProt P60903); assay: ITC of AnII binding to S100A10
# T3 sequence (P60903 whole entry): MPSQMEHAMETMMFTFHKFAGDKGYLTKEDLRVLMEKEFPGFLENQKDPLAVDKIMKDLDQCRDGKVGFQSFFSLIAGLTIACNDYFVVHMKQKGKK
# In short: (§4)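 Isothermal titration calorimetry in 20 mM Tris, 0.2 mM EDTA, 1 mM TCEP, pH 7.5. S100A10 was run with 5 mM calcium or without calcium; Ca2+-S100A11 was run with or without 100 mM NaCl. Protein and peptide were co-dialysed at 4°C. Screens injected 2 μL of about 0.75 mM peptide into about 20–25 μM protein at 10 and 25°C, continuing to saturation when heat appeared. Integrated heats were fit to two sequential sites per dimer, over five temperatures. ΔCp was taken from the slope of ΔHcal against temperature.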
# S100A10 [17] = target: T3, S100A10; assay: Far-UV CD difference spectra, AnII with S100A10; type: binding
# In short: as §2
# S100A11 [18] = target: T2, S100A11; assay: ITC of AnII binding to Ca2+-S100A11
# In short: as §4
# Ca2+-S100P = settings: ref [25], cited from earlier work
# calmodulin [19] = settings: ref [27]; cited from earlier work
# [20] = 5 mM calcium, pH 7.5, excitation 295 nm
# [21] = literature, AnII labeled with Prodan in that study, ref [15]
# [22] = ITC screen and calcium dependence
# [23] = slope of ΔHcal vs temperature, ITC at 5 temperatures
substance,measurement,setting,value
Ac-AMVSEFLKQAWFIE [AnI],far-UV CD difference spectrum,S100A6-Y84S,the difference spectrum for the Y84S variant has a similar spectrum to that of the wild type
same,fluorescence emission maximum wavelength of AnI upon addition of Ca2+-S100A6,S100A6 [1]; [20],352 nm
same,change in Trp fluorescence without calcium,S100A6 [1]; S100A6 in the absence of calcium,No changes in Trp-fluorescence
same,binding,"S100A6 [1]; Trp fluorescence screen, Ca2+-S100A6",AnI has been found to bind Ca^2+-S100A6
same,molecular mass in solution (oligomeric state),[2],1.9 ± 0.07 kDa
same,secondary structure in TFE,[3],far-UV CD spectra characteristic of helices
same,binding,S100A10 [4],S100A10 binds AnII but not AnI
same,fluorescence emission maximum wavelength of free AnI,[5],approximately 359 nm
same,Kd,S100A11 [6],5 ± 1 µM
same,fluorescence emission maximum wavelength of AnI in presence of Ca2+-S100A11,S100A11 [6]; [20],350 nm
same,change in Trp emission spectra without calcium,S100A11 [6]; S100A11 in the absence of calcium,very little change in the emission spectra
same,binding,"S100A11 [6]; Trp fluorescence screen, Ca2+-S100A11",AnI has been found to bind Ca^2+-S100A6 and Ca^2+-S100A11
same,enthalpy of binding (sign/size),S100A6 [7],either negative or positive but small relative to the free energy of binding
same,binding to the other S100 proteins,[8],bind to only these S100 proteins and not the others
same,fractional helicity upon binding,S100A11 [9],0.59
same,coil-to-helix transition upon binding,S100A11 [9],undergo a coil-to-helix transition upon binding
same,Kd,S100A11 [10],5 ± 2 µM
same,temperature dependence of dissociation constant,"S100A11 [10]; ITC, 15-35°C",does not depend significantly on temperature
same,enthalpy of binding ΔHcal at 15°C,"S100A11 [10]; ITC, 15°C, 5 mM calcium",-0.96 kcal/mol
same,enthalpy of binding ΔHcal at 35°C,"S100A11 [10]; ITC, 35°C, 5 mM calcium",-7.17 kcal/mol
same,free energy of binding ΔG=−RTln(Kd),"S100A11 [10]; per binding site, from ITC Kd",≈ 30 kJ/mol; also recorded: ≈ 26 kJ/mol
same,"ΔCp,exp","S100A11 [10]; slope of ΔHcal vs temperature, ITC 15-35°C, 5 mM calcium",−1.3±0.2 kJ/(mol·K)
same,change in Trp fluorescence (emission maximum or intensity) in screen,[11],did not show changes in Trp fluorescence
same,binding,S100A11 [12]; [21],S100A11 binds AnI but not AnII
same,effect of S100A6 substitutions on binding affinity,[13],the substitutions do not have a significant effect on the binding affinity
same,change in Trp fluorescence / binding in screen,calmodulin [14],did not show changes in Trp fluorescence; also recorded: Neither peptide was found to bind to calmodulin
same,far-UV CD difference spectrum,"S100A6 [15]; AnI with Ca2+-S100A6 wild type, 10 μM protein, 50 μM AnI, 5 mM calcium",A noted lower elipticity
same,coil-to-helix transition upon binding,"S100A6 [15]; far-UV CD, Ca2+-S100A6",undergo a coil-to-helix transition upon binding
Ac-STVHEILSKLSLEGY [AnII],molecular mass in solution (oligomeric state),[2],1.9 ± 0.16 kDa
same,effect of calcium on ITC binding,S100A10 [16]; 5 mM calcium compared with absence of calcium,very similar to the data obtained in the absence of calcium
same,binding,S100A10 [16]; [22],the binding is independent of calcium; also recorded: AnII has been found to bind S100A10
same,enthalpy of binding (sign/size),"S100A10 [16]; ITC, total enthalpy from both binding sites, entire temperature range",large and negative; also recorded: exothermic
same,"ΔCp,exp",S100A10 [16]; [23],−2.4±0.3 kJ/(mol·K)
same,secondary structure in TFE,[3],far-UV CD spectra characteristic of helices
same,binding,S100A10 [4],S100A10 binds AnII but not AnI
same,binding to the other S100 proteins,[8],bind to only these S100 proteins and not the others
same,fractional helicity upon binding,S100A11 [9],0.57
same,coil-to-helix transition upon binding,S100A11 [9],undergo a coil-to-helix transition upon binding
same,binding,"S100A11 [12]; NMR spectroscopy, ref [16]",AnII can interact with Ca^2+-S100A11
same,binding,S100A11 [12]; [21],S100A11 binds AnI but not AnII
same,helicity when bound,S100A10 [17]; compared to AnII bound to S100A11,AnII becomes more helical when bound to S100A10 compared to when it is bound to S100A11
same,coil-to-helix transition upon binding,"S100A10 [17]; far-UV CD, S100A10",undergo a coil-to-helix transition upon binding
same,effect of ionic strength on thermodynamics of binding,S100A11 [18]; 100 mM NaCl,did not have any effect on the thermodynamics of binding
same,enthalpy of binding (sign/size),S100A11 [18]; ITC,endothermic but small relative to the Gibbs energy of binding
same,binding,S100A11 [18]; [22],this binding to S100A11 is also modulated by calcium; also recorded: AnII has been found to bind S100A10 and Ca^2+-S100A11
same,"ΔCp,exp",S100A11 [18]; [23],−1.1±0.2 kJ/(mol·K)
melittin: peptide with the ability to bind both S100P and calmodulin,ΔCp,Ca2+-S100P; melittin binding to Ca2+-S100P,−2.5±0.5 kJ/(mol·K)
same,binding,Ca2+-S100P,has the ability to bind both S100P
same,binding,calmodulin [19],has the ability to bind both S100P ([25]) and calmodulin
